{"source": "ChEMBL document CHEMBL1147036", "about": "“An NQO1- and PARP-1-mediated cell death pathway induced in non-small-cell lung cancer cells by beta-lapachone” (2007)", "key": {"[1]": {"tested_on": "NCI-H596", "test": "Induction of DNA damage in NQO1 expressing human H596 cells at 10 uM after 2 hrs by alkaline comet tail assay", "type": "functional, cell-based", "procedure,_shortened": "(§1)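 Cells exposed 10 μM drug for 2 h, ± 50 μM DIC; 2 mM H2O2 for 2 h as positive control. Alkaline comet assay, SYBR Green staining, fluorescence microscopy; tail lengths quantified in arbitrary units. Means ± SE from three experiments.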"}, "[2]": {"tested_on": "NCI-H596", "test": "Reversal of induction of PARP1 hyperactivation in NQO1 expressing human H596 cells assessed as PAR accumulation at 10 uM for 10 mins by Western blot", "type": "functional, cell-based"}, "[3]": {"tested_on": "NCI-H596", "test": "Reversal of induction of ATP depletion in NQO1 expressing human H596 cells at 10 uM in presence of 40 uM dicoumarol by luciferase based bioluminescence assay", "type": "functional, cell-based", "procedure,_shortened": "(§2)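 Cells exposed to 10 μM drug, harvested at set times; ATP measured in whole-cell extracts by luciferase bioluminescence. DIC coadded with drug in NQO1 inhibition arms. Means ± SE, three or more experiments in triplicate.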"}, "[4]": {"tested_on": "A549", "test": "Reversal of induction of nucleotide depletion in NQO1 expressing human A549 cells in presence of 3-aminobenzamide by luciferase based bioluminescence assay", "type": "functional, cell-based", "procedure,_shortened": "(§3)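 Cells pretreated 2 h ± 25 mM 3-AB, then drug ± 3-AB; harvested at set times. NAD+ as % treated/control; ATP by luciferase bioluminescence of whole-cell extracts. Means ± SE of three experiments.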"}, "[5]": {"tested_on": "A549", "test": "Reversal of induction of NAD+ depletion in NQO1 expressing human A549 cells at 10 uM in presence of 40 uM dicoumarol by luciferase based bioluminescence assay", "type": "functional, cell-based", "procedure,_shortened": "(§4)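 10 μM drug ± 40 μM DIC; intracellular NAD+ measured at set times and expressed as % treated/control. Means ± SE of at least three independent experiments, each in duplicate.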"}, "[6]": {"tested_on": "NCI-H596", "test": "Cytotoxicity against NQO1 expressing human H596 cells assessed as long term survival at =>5 uM for 2 hrs", "type": "functional, cell-based", "procedure,_shortened": "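Isogenic H596 lines (retroviral NQO1 or empty vector, pooled, puromycin 1.0 μg/ml selected) in DMEM/10% FBS, 37°C, 5% CO2. Drug given 2 h, then removed; relative survival from DNA content after 7 days' growth. Confirmed by colony formation; means ± SE of three experiments in triplicate.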"}, "[7]": {"tested_on": "A549", "test": "Reversal of cell death in human A549 cells at 10 uM in presence of 3-aminobenzamide after 2 hrs", "type": "functional, cell-based"}, "[8]": {"tested_on": "A549", "test": "Induction of ATP depletion in NQO1 expressing human A549 cells at 10 uM by luciferase based bioluminescence assay", "type": "functional, cell-based", "procedure,_shortened": "as §2"}, "[9]": {"tested_on": "NCI-H596", "test": "Induction of ATP depletion in NQO1 expressing human H596 cells at 10 uM by luciferase based bioluminescence assay", "type": "functional, cell-based", "procedure,_shortened": "as §2"}, "[10]": {"tested_on": "A549", "test": "Reversal of induction of ATP depletion in NQO1 expressing human A549 cells at 10 uM in presence of 40 uM dicoumarol by luciferase based bioluminescence assay", "type": "functional, cell-based", "settings": "in the assay text read “50 uM dicoumarol” for “40 uM dicoumarol”", "procedure,_shortened": "as §2"}, "[11]": {"test": "Cytotoxicity against NQO1 expressing human H596 cells after 2 hrs", "type": "functional", "settings": "NCI-H596, 2 h, read-out: LD50 (the source's name)", "procedure,_shortened": "(§5)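 Long-term relative survival assay: cells exposed to drug for 2 h (A549 with or without 50 μM dicoumarol), drug removed, then grown 7 days post-treatment in DMEM with 10% FBS at 37°C, 5% CO2. Survival read from DNA content and confirmed by colony-forming ability. LD50 from dose-response; means ± SE, at least three experiments in triplicate. H596 line stably expressing NQO1 via retroviral vector, puromycin-selected.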"}, "[12]": {"tested_on": "NCI-H596", "test": "Induction of NAD+ depletion in NQO1 expressing human H596 cells at 10 uM by luciferase based bioluminescence assay", "type": "functional, cell-based", "procedure,_shortened": "as §4"}, "[13]": {"tested_on": "NCI-H596", "test": "Induction of PARP1 hyperactivation in NQO1 expressing human H596 cells assessed as PAR accumulation at 10 uM for 10 mins by Western blot", "type": "functional, cell-based"}, "[14]": {"tested_on": "A549", "test": "Reversal of induction of DNA damage in human A549 cells in presence of 3-aminobenzamide at 10 uM after 2 hrs", "type": "functional, cell-based"}, "[15]": {"tested_on": "A549", "test": "Induction of NAD+ depletion in NQO1 expressing human A549 cells at 6 uM after 1 hr by luciferase based bioluminescence assay", "type": "functional", "procedure,_shortened": "(§6)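 A549 cells pretreated with 5 μM BAPTA-AM or mock, then given 6 μM drug for 1 h; percent NAD+ loss measured as surrogate of PARP-1 hyperactivation, expressed as % of control.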"}, "[16]": {"tested_on": "A549", "test": "Induction of PARP1 hyperactivation in NQO1 expressing human A549 cells assessed as PAR accumulation at 10 uM for 10 mins by Western blot", "type": "functional, cell-based"}, "[17]": {"tested_on": "A549", "test": "Reversal of PAR-polymer formation in NQO1 expressing human A549 cells at 10 uM in presence of 50 uM dicoumarol", "type": "functional, cell-based"}, "[18]": {"tested_on": "NCI-H596", "test": "Reversal of induction of NAD+ depletion in NQO1 expressing human H596 cells at 10 uM in presence of 40 uM dicoumarol by luciferase based bioluminescence assay", "type": "functional, cell-based", "procedure,_shortened": "as §4"}, "[19]": {"tested_on": "A549", "test": "Reversal of cell death in NQO1 expressing human A549 cells at 6 uM in presence of 1,2-bis(2-aminophenoxy)ethane-N,N,N',N'-tetraacetic acid acetoxymethyl ester", "type": "functional, cell-based"}, "[20]": {"tested_on": "A549", "test": "Induction of DNA damage in NQO1 expressing human A549 cells at 10 uM in presence of dicoumarol after 2 hrs by alkaline comet tail assay", "type": "functional, cell-based", "procedure,_shortened": "as §1"}, "[21]": {"tested_on": "NCI-H596", "test": "Induction of PARP1 hyperactivation in NQO1 deficient human H596 cells assessed as PAR accumulation at 10 uM for 10 mins by Western blot", "type": "functional, cell-based"}, "[22]": {"tested_on": "NCI-H596", "test": "Reversal of PARP1 hyperactivation in NQO1 expressing human H596 cells assessed as PAR formation in presence of 3-aminobenzamide", "type": "functional, cell-based", "procedure,_shortened": "(§7)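 Cells pretreated 2 h with or without 25 mM 3-aminobenzamide, then exposed to drug with or without 3-AB for 20 min; PAR formation read by Western blot.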"}, "[23]": {"tested_on": "A549", "test": "Reversal of PARP1 hyperactivation in NQO1 expressing human A549 cells assessed as PAR formation at 6 uM in presence of 1,2-bis(2-aminophenoxy)ethane-N,N,N',N'-tetraacetic acid acetoxymethyl ester", "type": "functional, cell-based", "procedure,_shortened": "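A549 cells pretreated with 5 μM BAPTA-AM or mock, then exposed to 6 μM drug for 10 min; lysates probed for PAR by Western blot.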"}, "[24]": {"tested_on": "A549", "test": "Cytotoxicity against NQO1 expressing human A549 cells after 2 hrs", "type": "functional", "settings": "A549, 2 h, read-out: LD50 (the source's name)", "procedure,_shortened": "as §5"}, "[25]": {"tested_on": "NCI-H596", "test": "Reversal of induction of nucleotide depletion in NQO1 expressing human H596 cells in presence of 3-aminobenzamide by luciferase based bioluminescence assay", "type": "functional, cell-based", "procedure,_shortened": "as §3"}, "[26]": {"tested_on": "A549", "test": "Induction of NAD+ depletion in NQO1 expressing human A549 cells at 10 uM by luciferase based bioluminescence assay", "type": "functional, cell-based", "procedure,_shortened": "as §4"}, "[27]": {"tested_on": "NCI-H596", "test": "Induction of oxidative stress in NQO1 expressing human H596 cells assessed as reactive oxygen species generation at 10 uM after 1 hr by flow cytometry", "type": "functional, cell-based", "procedure,_shortened": "(§8)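 Cells given 10 μM drug ± 50 μM DIC; ROS monitored over a time course by conversion of chloromethyl-dichlorodihydrofluorescein diacetate to fluorescent product, read by flow cytometry. 2 mM H2O2 or 10 μM antimycin A for 20 min as positive controls. Means ± SE, three experiments in duplicate.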"}, "[28]": {"tested_on": "A549", "test": "Induction of oxidative stress in NQO1 expressing human A549 cells assessed as reactive oxygen species generation at 10 uM after 1 hr by flow cytometry", "type": "functional, cell-based", "procedure,_shortened": "as §8"}, "[29]": {"tested_on": "NCI-H596", "test": "Reversal of PAR-polymer formation in NQO1 expressing human H596 cells at 10 uM in presence of 50 uM dicoumarol", "type": "functional, cell-based"}, "[30]": {"tested_on": "A549", "test": "Induction of DNA damage in NQO1 expressing human A549 cells at 10 uM after 2 hrs by alkaline comet tail assay", "type": "functional, cell-based", "procedure,_shortened": "as §1"}, "[31]": {"tested_on": "A549", "test": "Reversal of induction of NAD+ depletion in NQO1 expressing human A549 cells at 6 uM in presence of 1,2-bis(2-aminophenoxy)ethane-N,N,N',N'-tetraacetic acid acetoxymethyl ester", "type": "functional, cell-based", "procedure,_shortened": "as §6"}, "[32]": {"tested_on": "NCI-H596", "test": "Induction of DNA damage in NQO1 expressing human H596 cells at 10 uM in presence of dicoumarol after 2 hrs by alkaline comet tail assay", "type": "functional, cell-based", "procedure,_shortened": "as §1"}, "[33]": {"tested_on": "NCI-H596", "test": "Induction of DNA damage in NQO1 deficient human H596 cells at 10 uM after 2 hrs by alkaline comet tail assay", "type": "functional, cell-based", "procedure,_shortened": "as §1"}, "[34]": {"tested_on": "A549", "test": "Reversal of PARP1 hyperactivation in NQO1 expressing human A549 cells assessed as PAR formation in presence of 3-aminobenzamide", "type": "functional, cell-based", "procedure,_shortened": "as §7"}, "[35]": {"tested_on": "A549", "test": "Reversal of induction of cell death in human A549 cells in presence of 3-aminobenzamide at 10 uM after 48 hrs by TUNEL assay", "type": "functional, cell-based"}}, "note": "Calls of active or inactive are those of the source. The calls are words filed in the database; no cut-off is given here.", "data": [{"compound": "CC1(C)CCC2=C(O1)c1ccccc1C(=O)C2=O", "note": "[LAPACHONE]", "values": [{"measurement": "Activity", "setting": "[1]", "result": "Active"}, {"measurement": "Activity", "setting": "[2]", "result": "Active"}, {"measurement": "Activity", "setting": "[3]", "result": "Active"}, {"measurement": "Activity", "setting": "[4]", "result": "Active"}, {"measurement": "Activity", "setting": "[5]", "result": "Active"}, {"measurement": "Activity", "setting": "[6]", "result": "Active"}, {"measurement": "Activity", "setting": "[7]", "result": "Active"}, {"measurement": "Activity", "setting": "[8]", "result": "Active"}, {"measurement": "Activity", "setting": "[9]", "result": "Active"}, {"measurement": "Activity", "setting": "[10]", "result": "Active"}, {"measurement": "CC50", "setting": "[11]", "result": 4, "unit": "µM"}, {"measurement": "Activity", "setting": "[12]", "result": "Active"}, {"measurement": "Activity", "setting": "[13]", "result": "Active"}, {"measurement": "Activity", "setting": "[14]", "result": "Active"}, {"measurement": "Activity", "setting": "[15]", "result": 43, "unit": "%"}, {"measurement": "Activity", "setting": "[16]", "result": "Active"}, {"measurement": "Activity", "setting": "[17]", "result": "Active"}, {"measurement": "Activity", "setting": "[18]", "result": "Active"}, {"measurement": "Activity", "setting": "[19]", "result": "Active"}, {"measurement": "Activity", "setting": "[20]", "result": "inactive"}, {"measurement": "Activity", "setting": "[21]", "result": "inactive"}, {"measurement": "Activity", "setting": "[22]", "result": "Active"}, {"measurement": "Activity", "setting": "[23]", "result": "Active"}, {"measurement": "CC50", "setting": "[24]", "result": 2.5, "unit": "µM"}, {"measurement": "Activity", "setting": "[25]", "result": "Active"}, {"measurement": "Activity", "setting": "[26]", "result": "Active"}, {"measurement": "Activity", "setting": "[27]", "result": "Active"}, {"measurement": "Activity", "setting": "[28]", "result": "Active"}, {"measurement": "Activity", "setting": "[29]", "result": "Active"}, {"measurement": "Activity", "setting": "[30]", "result": "Active"}, {"measurement": "Activity", "setting": "[31]", "result": "Active"}, {"measurement": "Activity", "setting": "[32]", "result": "inactive"}, {"measurement": "Activity", "setting": "[33]", "result": "inactive"}, {"measurement": "Activity", "setting": "[34]", "result": "Active"}, {"measurement": "Activity", "setting": "[35]", "result": "Active"}]}]}
